In the library only some 3% were active in any assay of this set; here they are far more common.
NPY-Y1 antag – NPY-Y1 receptor antagonists, primary screen, cell-based; 1% of 200,000 active; HEK293-CNG Y1 cells, membrane potential fluorescence; NPY at EC95, then isoproterenol; Neuropeptide Y receptor type 1 (Homo sapiens), P25929; AID 1040, 2008; inhibition, % at 3.6 µM;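 active = inhibition above the campaign mean inhibition of all tested compounds plus 3 SD, cut at about 20% in these data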
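Benchmarks – high control isoproterenol alone, low control NPY with isoproterenol · Material – HEK293 Y1/CNG channel cell line · Times – dye 3 h, compound 60 min room temperature, stimulation 45 min · Probe or stimulus – NPY (25 nM), isoproterenol (1 µM), Ro 20-1724 (25 µM) · Evaluation – % inhibition of NPY effect · Signal – fluorescence, membrane potential probe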
NPY2 pot ag – NPY-Y2 potentiators or agonists, primary screen, cell-based; 0.45% of 220,000 active; Neuropeptide Y receptor type 2 (Homo sapiens), P49146; activation, % at 3.6 µM; AID 1359, 2008; cells expressing NPY-Y2, potentiator/agonist read-out; in the data active = activation above about 27%;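 also: cells stimulated with NPY near EC25 plus isoproterenol at EC100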
Hsp70 act – Hsp70 transcriptional activators, primary screen, cell-based, HeLa, Hsp70 promoter luciferase, luminescence, 10 µM; HeLa Hsp70 promoter luciferase reporter; scaled: vehicle 0, proteasome-inhibitor control 100%; activation, % at 10 µM; 0.04% of 200,000 active; AID 1203, 2008;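 active = activation above the mean across all tested compounds plus 3 SD, cutoff set per campaign, cut at about 5.5% in these data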
NPY Y2 blocker – NPY-Y2 receptor antagonists, primary screen, cell-based; Neuropeptide Y receptor type 2 (Homo sapiens), P49146; NPY-Y2 expressing cells, antagonist mode; inhibition, % at 2.7 µM; 0.99% of 140,000 active; in the data active = inhibition above about 17%
Wee1 stabilizer – Wee1 degradation inhibitors, primary screen, cell-based, HeLa, Wee1K328M-luciferase, luminescence; AID 1321, 2008; 1.2% of 220,000 active; HeLa Luc-Wee1K328M stability; 100% = proteasome inhibitor MG132 effect; reporter increase, % at 5 µM;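 active = activation above the mean of all tested compounds plus 3 SD, set per screening run, cut at about 8.8% in these data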;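 also: cells exposed to compound for 20 h before luminescence read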
Target sequence (P30291 whole entry K328M): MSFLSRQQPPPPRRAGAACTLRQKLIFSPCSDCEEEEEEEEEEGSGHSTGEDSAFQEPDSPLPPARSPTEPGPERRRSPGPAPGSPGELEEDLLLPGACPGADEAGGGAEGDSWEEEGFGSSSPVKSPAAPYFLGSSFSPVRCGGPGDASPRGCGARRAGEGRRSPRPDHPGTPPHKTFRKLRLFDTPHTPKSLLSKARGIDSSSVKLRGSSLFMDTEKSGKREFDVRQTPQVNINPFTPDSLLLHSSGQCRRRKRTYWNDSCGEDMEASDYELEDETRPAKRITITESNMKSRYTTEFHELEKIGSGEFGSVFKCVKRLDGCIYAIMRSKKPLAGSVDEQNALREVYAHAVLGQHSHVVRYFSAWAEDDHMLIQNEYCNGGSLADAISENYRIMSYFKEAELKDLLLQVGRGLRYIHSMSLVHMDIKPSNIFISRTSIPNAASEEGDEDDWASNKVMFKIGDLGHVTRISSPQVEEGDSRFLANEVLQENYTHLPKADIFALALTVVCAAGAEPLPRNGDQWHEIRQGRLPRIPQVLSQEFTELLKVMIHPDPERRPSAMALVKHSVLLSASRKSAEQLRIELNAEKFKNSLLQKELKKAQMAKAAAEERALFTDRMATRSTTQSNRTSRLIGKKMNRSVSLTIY
NPY-Y1 PAM-ag – NPY-Y1 receptor potentiators or agonists, primary screen, cell-based; 0.37% of 220,000 active; AID 1304, 2008; NPY-Y1 expressing cells, potentiator/agonist activation; activation, % at 3.6 µM; in the data active = activation above about 33%, passing the limit was not always enough;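 also: cells stimulated with NPY at EC10 then isoproterenol at EC100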
Numbers stand for hits; n = inactive; x = not tested or not shown.

SMILES	NPY-Y1 antag	NPY2 pot ag	Hsp70 act	NPY Y2 blocker	Wee1 stabilizer	NPY-Y1 PAM-ag
CC1=C(C(=O)NCCN2CCN(C)CC2)C2(CCC(C)CC2)OC1=O (stereo not given)	n	47.5	n	n	n	n
Cc1cc(N2CCN(C(=O)c3ccco3)CC2)n2nc(-c3cccc(Cl)c3)cc2n1	n	n	n	n	9.2	n
CCOC(=O)c1sc(Nc2cccc(C)c2C)nc1C	n	n	n	n	n	n
O=C1CC(N2CCN(c3ncccn3)CC2)C(=O)N1CCc1ccccc1 (stereo not given)	n	n	n	x	n	n
O=C1c2ccccc2-c2nnc(-c3ccc(F)cc3)cc21	n	n	n	x	9.8	n
Cc1cc(C)cc(NC(=S)NCc2ccc3c(c2)OCO3)c1	30.3	n	n	n	n	n
COC(=O)CSc1nc(-c2ccccc2)cc(-c2ccco2)c1C#N	23	n	n	21	n	n
CC(C)CN(C(=O)c1ccc(=O)n(C)n1)c1nc2ccccc2s1	n	n	n	n	n	n
CC(C)CCOc1ccc(Cl)cc1CN1CCOCC1	n	n	n	n	n	n
CCOC(=O)c1c(NC(=O)C2COc3ccccc3O2)sc(C(C)=O)c1C (stereo not given)	n	n	n	n	n	n
CCOC(=O)c1nnn(-c2nonc2N)c1-c1ccc(C)cc1	n	n	n	n	n	n
CC(=O)Nc1ccc(N(C(=O)CNC(=O)c2ccco2)C(C(=O)NCc2ccco2)c2ccccc2F)cc1 (stereo not given)	n	n	n	x	n	n
Cc1ccc(-n2c(C)cc(C=C(C#N)C#N)c2C)cc1	32	n	n	18	n	n
CCn1c(=O)c(C(=O)Nc2nc3ccccc3[nH]2)c(O)c2ccccc21	n	n	n	n	n	n
N=c1n(CCN2CCCCC2)c2ccccc2n1CC(O)c1cccc(Br)c1 (stereo not given)	41.2	n	n	31.9	n	n
Fc1ccc(-n2cc(-c3ccccc3)c3c(NN4CCOCC4)ncnc32)cc1	n	n	n	n	n	n
CC(OC(=O)c1ccc2c(c1)C(=O)N(Cc1ccncc1)C2=O)C(=O)Nc1cccc(Cl)c1Cl (stereo not given)	n	103	n	n	n	114
COc1ccc(C2CC2C(C)=O)cc1 (stereo not given)	n	n	n	x	n	n
Cn1nc(C(F)(F)F)c(-c2cccc(C(F)(F)F)c2)c1NC(=O)Nc1ccc(F)cc1	x	102	x	x	n	111
C=CCSc1nnc2c(n1)OC(c1c(C)[nH]n(-c3ccccc3)c1=O)Nc1ccccc1-2 (stereo not given)	n	n	n	n	n	n
c1ccc(-n2cc(CNCCc3cscn3)c(-c3ccc4c(c3)OCO4)n2)cc1	n	n	n	x	n	n
O=C(N/C(=C/c1cccc(Br)c1)c1nc(=S)[nH][nH]1)c1ccccc1	n	25	n	n	n	51
Cc1cc(C)nc(N/C(=N\S(=O)(=O)Cc2ccccc2)Nc2ccc(F)c(Cl)c2)n1	n	n	n	n	n	n
COC(=O)CSc1nc(C)cc(Oc2ccccc2)n1	n	n	n	n	n	n
COc1ccc(CN(CC2CCC(C(=O)O)CC2)C(=S)Nc2cc(C)cc(C)c2)cc1 (stereo not given)	n	n	n	x	n	n
SMILES	NPY-Y1 antag	NPY2 pot ag	Hsp70 act	NPY Y2 blocker	Wee1 stabilizer	NPY-Y1 PAM-ag
Fc1cccc(Cc2noc(CN3CCCN(C4Cc5ccccc5C4)CC3)n2)c1	21.5	n	n	x	n	n
O=[N+]([O-])c1ccccc1SN(Cc1ccccc1)c1ccccn1	n	n	n	n	n	n
O=C(COC(=O)[C@@H]1CCCN1C(=O)c1cccs1)NCCc1ccccc1	n	n	n	n	n	n
Cc1cc(C)c2c(N)c(C(=O)N/N=C/c3cccnc3)sc2n1	x	n	x	x	9.5	n
COc1ccc2nc(N3CCCC3)c(C#N)cc2c1	n	n	n	n	8.9	n
NC(=O)c1cc2ccc(O)cc2oc1=Nc1ccccc1	n	n	n	n	n	n
CCOC(=O)c1sc2nc(-c3ccccc3)ccc2c1N	n	n	n	n	10.5	n
Cn1cnnc1SCC(=O)Nc1ccc(Cl)cn1	n	71	n	x	n	74
CCCn1c(=N)n(CC(O)COc2cccc(C)c2)c2ccccc21 (stereo not given)	26	n	n	42	n	n
Cc1cc(C(=O)Nc2ccc(N3CCCCC3)cc2)no1	x	n	x	x	9.1	n
Cc1ccccc1Nc1c(-c2ccncc2)nc2ccc(Cl)cn12	n	44.8	n	x	n	54.1
O=C1N(Cc2cccc(Cl)c2)C[C@@H]2C[C@@H](c3ccccn3)N3CCC[C@@]123	n	n	n	x	9.4	n
CN(C)c1ccc(/C=N/NC(=O)c2ccccc2)cc1	n	n	n	x	n	n
CC1(C)NC(=O)N(CCOc2ccc([N+](=O)[O-])cc2)C1=O	n	n	n	x	9.6	n
COc1ccc(-c2cc(=O)c(C(=O)c3ccc(C)cc3)n[nH]2)cc1	n	n	n	x	n	n
COC(=O)N/N=C/c1cccnc1	n	n	n	n	n	n
Cc1cc(Oc2ccc3ccccc3c2)nc(SCC(=O)c2ccccc2)n1	49.8	n	n	40.8	n	n
Cc1cccc(C)c1NC(=O)c1sc(Cl)nc1C	n	n	n	n	n	n
CCN(CC)c1ccc(NC(=O)c2cc(Cl)ccc2OC)cc1	n	n	n	n	n	n
CCN(CC)CCC(=O)NC(C)(C)Cc1ccc(O)cc1	n	n	n	n	n	37
COc1cc(OC)c2nc(C)c3c(c2c1)N(c1ccc(O)cc1)CC3	n	n	n	n	n	n
Cn1c(O)c(/C=C2\C=NN=C2c2ccccc2)sc1=S	x	n	x	x	9.6	n
CCn1c(=N)n(CC(O)COc2cccc(C)c2)c2ccccc21 (stereo not given)	20	n	n	21	n	n
CCOc1ccccc1/C=C(/C#N)C(N)=O	x	n	x	x	n	n
Clc1ccc(-c2cn3c(n2)CCC3)cc1	n	n	n	n	9.4	n
Cc1nc2sc(C(c3cccs3)N3CCN(c4cccc(Cl)c4)CC3)c(O)n2n1 (stereo not given)	n	n	n	n	11.3	n
O=C(Nc1ccccc1Oc1ccccc1)C1CC1	n	n	n	n	10.3	n
O=C(OCc1nnc(-c2ccccc2)o1)C12CC3CC(CC(Br)(C3)C1)C2	n	n	n	x	9.6	n
CC(C)N=c1scc(-c2ccco2)n1/N=C/c1ccc(O)c(O)c1	n	34	n	n	n	n

Bioassay records as filed in PubChem BioAssay.
